The values below come from PubChem BioAssay.

Experiment [1] can be described thus: OD615 S. cerevisiae growth inhibition, permissive medium, pilot counter-assay, permissive growth control for S. cerevisiae lifespan shortening project (AID 705;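 active = growth inhibition above 25% in both replicates, a cutoff set 3 SD above the mean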). As to conditions: OD615, 24 h, at 10 µM, active compounds read high. The procedure, abridged:
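System: Engineered DeaD yeast | Buffer or medium: SC raffinose/galactose permissive medium | Doses: 10 µM single dose, 0.25% DMSO | Times: 24 h exposure, 30 °C | Measured by: OD615 turbidity read | Read-out: Yeast growth inhibition indicated by reduced 24 h OD615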

Experiment [2] is described as follows: Restrictive medium S. cerevisiae growth inhibition, OD615, pilot screen of yeast lifespan reduction project, restrictive growth control (AID 706;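 active = growth inhibition above a set limit, 3 SD over mean compound inhibition, in both replicates, cut at about 43% in these data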;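 also: modified DeaD lifespan yeast strain shifted to restrictive glucose medium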). Particulars: OD615, 48 h, at 10 µM, active compounds read high. The gist of the method: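 Assay system: engineered S. cerevisiae DeaD strain; Buffer or medium: CSMM-D glucose medium; Dosing: 10 µM compound, 0.25% DMSO; Times: cell pre-growth 4 h, compound exposure 48 h, 30 °C; Detection: absorbance (optical density) measured at 615 nm.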

Experiment [3] in a line: viability gain of MRP-1-high H69AR cells under doxorubicin, pilot screen, MRP-1 activator project, CellTiter-Glo, duplicate (AID 807).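 Also: compound pretreatment 18-22 h then 72 h combined with doxorubicin; 0% = doxorubicin alone and 100% = vehicle without doxorubicin.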 Particulars: H69AR viability with doxorubicin, CellTiter-Glo luminescence; at 10 µM; active compounds read high. (Cellular ATP, detected with luciferase, serves as a proxy for viable cell number.)
Experiment [4] can be described thus: growth suppression of beta-catenin knockout HCT116, pilot screen, human colon tumor cells (AID 823;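 active = cell viability at or below a set limit in both duplicate runs, the limit being the all-compound median minus 4 SD, cut at about 23% in these data, passing the limit was not always enough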;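 also: 0% = wells killed by 20 µM Hyamine and 100% = untreated DMSO cell wells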). As to conditions: CellTiter-Glo, 60 h, at 10 µM, active compounds read low.
A short description of experiment [5]: growth suppression of PTEN-deleted HCT116, pilot screen, cell-based, HCT116 clonal line, CellTiter-Glo (AID 824;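 active = viability at or below 27.92% in each of two runs, the all-compound median minus 4 SD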;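 also: 0% = 20 µM Hyamine control and 100% = vehicle cell control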). As to conditions: 60 h, at 10 µM, active compounds read low.
The nature of experiment [6]: inhibitors of the yeast RAM network, pilot screen, dse1pr::URA3 reporter, 5-FOA selection (AID 869;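 active = inhibition over a set limit, the all-compound mean plus 3 SD, in both replicate runs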;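 also: 0% = DMSO wells with no growth and 100% = 10 µM 1-NA-PP1 with full growth; RAM network block rescues cells from 5-FOA so hits raise OD615 growth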). Particulars: S. cerevisiae dse1pr::URA3 5-FOA growth, OD615, 2 d; at 10 µM; active compounds read high; strain carries analog-sensitive mutant Cbk1 kinase.
A short description of experiment [7]: RAM signaling pathway blockade in yeast – S. cerevisiae, Pdr1DBD-CYC8 efflux-inhibited sensitized strain, primary screen (AID 1298;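 active = RAM network inhibition above 8.4% in each of two replicates, 3 SD over the compound average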;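 also: 0% = DMSO untreated cells without growth and 100% = 10 µM 1-NA-PP1 full growth; higher means more yeast growth rescued from 5-FOA killing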). Particulars: S. cerevisiae cbk1-as DSE1-URA3 strain, 5-FOA growth OD615, 2 d; at 50 µM; active compounds read high.

Values without a mark were called inactive. Records with an inconclusive call do not appear. The source made the active and inactive calls.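 The calls were made as follows, unless noted: active = viability increase at or above a cutoff of the median across tested compounds plus 3 SD (cut at about 8.5% in these data, passing the limit was not always enough); inconclusive = some gains above the cutoff, reason not given; inactive = the rest.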

The term viability denotes a read-out of living cells in per cent, often relative to untreated cells. One may read the inhibition as the drop in the measured response relative to a control, in per cent. As for `CCc1nccn1S(=O)(=O)c1ccc2ccccc2c1`, the results for the growth inhibition in experiment [1] and in experiment [2] were 0.77% and -2.31%, respectively. In experiment [3], the viability increase was -1.22%. The figures for the viability in experiment [4] and in experiment [5] were 102% and 103%, respectively. In addition, the inhibition in experiment [6] is 0.7%. Moreover, the RAM network inhibition in experiment [7] is 3.49%.

Regarding `CC(NC(=O)Cc1ccccc1)c1nc2ccccc2[nH]1` (stereo unspecified), the growth inhibition is -3.99% in experiment [1] and -1.91% in experiment [2]. Besides, the viability increase in experiment [3] was -1.22%. Moreover, the results for the viability in experiment [4] and in experiment [5] were 108% and 97.1%, respectively. Further, in experiment [6], the inhibition is 0.08%. In addition, the RAM network inhibition in experiment [7] is 3.75%.

In the case of `Cc1ccnc(SCCn2c(N3CCN(c4ccccc4)CC3)nc3c2c(=O)[nH]c(=O)n3C)n1`, the results for the growth inhibition in experiment [1] and in experiment [2] were -8.81% and 5.83%, respectively. Also, the viability increase in experiment [3] was -3.59%. In addition, the viability was 89.4% in experiment [4] and 76.8% in experiment [5]. Further, the inhibition in experiment [6] is 2.09%. Further, the RAM network inhibition in experiment [7] is 4.01%.

Consider `CCCSCCCNC(=O)Cn1cc2c(n1)CCCCC2`, for which the growth inhibition in experiment [1] is -3.9%; in experiment [2] it was 5.24%. Further, the viability increase in experiment [3] was -2.42%. The viability in experiment [4] is 94%; in experiment [5], 93.2%. Besides, in experiment [6], the inhibition was -0.37%. In addition, the RAM network inhibition in experiment [7] is 3.05%.

Regarding `O=C(NO)c1ccc(C(=O)N(C2CCCCC2)C2CCCCC2)cc1`, the growth inhibition in experiment [1] is -0.05%; in experiment [2] it was 5.84%. Moreover, the viability increase in experiment [3] is -5.78%. Also, the viability in experiment [4] is 17.2% (active); in experiment [5] it was 36.1%. Moreover, the inhibition in experiment [6] is 0.64%. In addition, in experiment [7], the RAM network inhibition is -1.08%.

Regarding `CC1CCCN(c2nc3c(c(=O)[nH]c(=O)n3C)n2CCSc2nc3ccccc3o2)C1` (stereo unspecified), the values for the growth inhibition in experiment [1] and in experiment [2] were -1.52% and -1.66%, respectively. Besides, in experiment [3], the viability increase was -3.56%. The viability in experiment [4] is 98%; in experiment [5], 98.5%. Also, the inhibition in experiment [6] is 0.55%. Further, in experiment [7], the RAM network inhibition is 7.08%.

As to `CNC(=O)C1CC(=O)N(c2ccc(C)cc2)C1` (stereo unspecified), the growth inhibition was -11.6% in experiment [1] and -11.4% in experiment [2]. Besides, the viability increase in experiment [3] was 0.85%. Moreover, the viability in experiment [4] is 98.5%; in experiment [5] it was 102%. Further, the inhibition in experiment [6] was 0.395%. The RAM network inhibition in experiment [7] is 2.24%.

`CCOc1ccc(NC(=O)CSc2nnc(Cc3cccn3C)n2-c2ccc(F)cc2)cc1`: the growth inhibition in experiment [1] was 11.1%; in experiment [2] it was 19.2%. Besides, the viability increase in experiment [3] is -4.64%. For the same compound, the viability was 95.7% in experiment [4] and 91% in experiment [5]. Moreover, the inhibition in experiment [6] is 1.56%. In addition, in experiment [7], the RAM network inhibition is 6.97%.

As for `O=C(Nc1nc2c(Cl)ccc(Cl)c2s1)c1ccco1`, the growth inhibition in experiment [1] is -22%; in experiment [2], -3.32%. Also, the viability increase in experiment [3] is -6.22%. Also, the viability in experiment [4] was 90.1%; in experiment [5], 85.2%. For the same compound, the inhibition in experiment [6] was 1.41%. Also, the RAM network inhibition in experiment [7] was 2.84%.

On to `COc1ccccc1NC(=O)Cn1c(=O)n2nc(C)nc2c2ccccc21`, for which the growth inhibition is -11% in experiment [1] and -16.9% in experiment [2]. Moreover, the viability increase in experiment [3] was -4.08%. Moreover, the viability in experiment [4] was 102%; in experiment [5] it was 90.3%. Also, in experiment [6], the inhibition was 1.47%. For the same compound, the RAM network inhibition in experiment [7] was 2.31%.

Take `O=c1oc2ccccc2n1Cc1ccccc1Cl`: the results for the growth inhibition in experiment [1] and in experiment [2] were -1.38% and 8.91%, respectively. In addition, the viability increase in experiment [3] was -0.37%. Moreover, the viability is 97.1% in experiment [4] and 99.5% in experiment [5]. The inhibition in experiment [6] was 1.56%. For the same compound, in experiment [7], the RAM network inhibition is 0.31%.

As to `COc1ccc(N2CCN(C(=O)c3sc4nc(-c5ccc(F)cc5)cn4c3C)CC2)cc1`, the growth inhibition in experiment [1] is -10.6%; in experiment [2], -19.7%. Moreover, in experiment [3], the viability increase is -4.7%. Besides, the results for the viability in experiment [4] and in experiment [5] were 102% and 95.6%, respectively. For the same compound, the inhibition in experiment [6] was 2.24%. Further, the RAM network inhibition in experiment [7] is 3.45%.

Take `CCOc1ccc(C2C(C#N)=C(N)SC(N)=C2C#N)cc1OCC`: the results for the growth inhibition in experiment [1] and in experiment [2] were 12.6% and -4.33%, respectively. In addition, the viability increase in experiment [3] was -0.77%. Also, the viability in experiment [4] was 103%; in experiment [5] it was 91.5%. Besides, the inhibition in experiment [6] was 0.96%. For the same compound, the RAM network inhibition in experiment [7] is 7.43%.

In the case of `COc1ccc(OC)c2sc(NC(=O)CCS(=O)(=O)c3ccccc3)nc12`, the growth inhibition in experiment [1] is -8.91%; in experiment [2], -10.2%. Further, the viability increase in experiment [3] was -8.72%. Also, the values for the viability in experiment [4] and in experiment [5] were 36.1% and 44.3%, respectively. Besides, the inhibition in experiment [6] is 4.41%. Besides, the RAM network inhibition in experiment [7] is 11%.

With `CCC(C)(C(=O)NC1CCCCC1)N(Cc1ccco1)C(=O)CNC(=O)c1ccccc1` (stereo unspecified), the growth inhibition is -14.3% in experiment [1] and -12.2% in experiment [2]. The viability increase in experiment [3] was -3.39%. The values for the viability in experiment [4] and in experiment [5] were 83.5% and 90.1%, respectively. Besides, the inhibition in experiment [6] was 0.145%. Besides, in experiment [7], the RAM network inhibition is 6.49%.

For the compound `CC(=O)Nc1ccc2nc(-c3cccs3)[nH]c2c1`, the growth inhibition is -5.51% in experiment [1] and -15.4% in experiment [2]. In experiment [3], the viability increase was -2.88%. In addition, the viability in experiment [4] is 97.8%; in experiment [5], 90.3%. Also, the inhibition in experiment [6] is 2.38%. The RAM network inhibition in experiment [7] was 4.66%.

As for `O=C(C1CCC(CNc2c(N3CCOCC3)c(=O)c2=O)CC1)N1CCN(c2ccccc2)CC1` (stereo unspecified), the growth inhibition was -0.4% in experiment [1] and -8.31% in experiment [2]. Moreover, in experiment [3], the viability increase is -1.19%. The viability in experiment [4] was 95.8%; in experiment [5] it was 83.7%. Moreover, in experiment [6], the inhibition was 2.86%. For the same compound, in experiment [7], the RAM network inhibition is 1.31%.

As to `O=c1cc(CO)oc(C(Nc2ccccn2)c2ccccc2F)c1O` (stereo unspecified), the figures for the growth inhibition in experiment [1] and in experiment [2] were -10.6% and -4.86%, respectively. The viability increase in experiment [3] was -5.64%. For the same compound, the viability was 106% in experiment [4] and 93.3% in experiment [5]. In addition, the inhibition in experiment [6] is 0.95%. In addition, the RAM network inhibition in experiment [7] is 2.91%.
